# pIC50: −log10 of the molar value.
# What was measured:
# [1] = Phototoxicity against human HaCaT cells assessed as cell viability at 1 uM after irradiation with light at 180 J/cm'2 for 30 mins by MTT assay; type: functional; settings: light or radiation study, 0.5 h, read-out: Activity
# Procedure, shortened: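 HaCaT screen at 1 µM porphyrin. Light 100 mW/cm² for 30 min (fluence 180 J/cm²). Viability by MTT, given as percent.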
# [2] = Induction of singlet oxygen production assessed as amount of DPiBF remaining after irradiation with light at 9 mW/cm'2 for 30 mins by DPiBF photooxidation based spectrophotometric analysis (reference value: 80%); type: physicochemical; settings: 0.5 h
# Procedure, shortened: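 Singlet oxygen measured by DPiBF photooxidation in DMF. Light at 9 mW/cm² for 30 min. DPiBF absorbance at 415 nm reported as percent of the starting value.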
# [3] = Photostability of compound in aqueous media assessed as amount of soret band remaining after irradiation with white light at 100 mW/cm'2 for 30 mins by UV-spectrophotometric analysis; type: physicochemical; settings: read-out: Stability
# Procedure, shortened: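 Porphyrin in aqueous medium under white light, 100 mW/cm², sampled at intervals up to 30 min. Soret band absorbance tracked and given as percent remaining of the original.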
# [4] = Phototoxicity against human HaCaT cells assessed as reduction in cell viability after irradiation with white light at 120 J/cm'2 for 20 mins by MTT assay; type: functional, cell-based; settings: light or radiation study
# Procedure, shortened: (§1)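 HaCaT PDT at 0.01, 0.03, 0.1, 0.3 and 1 µM porphyrin (untreated control as 0). Light 100 mW/cm² for 20 min (fluence 120 J/cm²). Viability by MTT. IC50 estimated from the roughly linear concentration–viability relationship.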
# [5] = Dark toxicity against human HaCaT cells assessed as reduction in cell viability at >0.1 uM after 24 hrs by MTT assay; type: cell-based
# Procedure, shortened: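 HaCaT keratinocytes held with porphyrin in the dark for 24 h, no light exposure, over 0.01–1 µM (untreated control as 0). Viability read by MTT.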
# [6] = Phototoxicity against human HaCaT cells assessed as cell viability at 0.01 uM after irradiation with white light at 120 J/cm'2 for 20 mins by MTT assay; type: functional; settings: light or radiation study, read-out: Activity; procedure, shortened: as §1
Activity [2],remaining at 0.5 h [3],Structure (SMILES),viability at 1 µM [1],pIC50 [4],Activity [5],viability at 0.01 µM [6]
59%,96%,Nc1ccc(-c2c3nc(c(-c4ccccc4)c4ccc([nH]4)c(-c4ccccc4)c4nc(c(-c5ccccc5)c5ccc2[nH]5)C=C4)C=C3)cc1,100%,–,–,–
29%,83%,CC(=O)Oc1ccc(-c2c3nc(c(-c4ccc(OC(C)=O)cc4)c4ccc([nH]4)c(-c4ccc(OC(C)=O)cc4)c4nc(c(-c5ccc(OC(C)=O)cc5)c5ccc2[nH]5)C=C4)C=C3)cc1,100%,–,–,–
20%,92%,C[n+]1ccc(-c2c3nc(c(-c4ccccc4)c4ccc([nH]4)c(-c4ccccc4)c4nc(c(-c5cc[n+](C)cc5)c5ccc2[nH]5)C=C4)C=C3)cc1.[I-].[I-],23.2%,7.28,Toxic,69%
12%,97%,C[n+]1ccc(-c2c3nc(c(-c4cc[n+](C)cc4)c4ccc([nH]4)c(-c4cc[n+](C)cc4)c4nc(c(-c5ccccc5)c5ccc2[nH]5)C=C4)C=C3)cc1.[I-].[I-].[I-],23.9%,7.17,–,–
13%,–,C[n+]1ccc(-c2c3nc(c(-c4ccccc4)c4ccc([nH]4)c(-c4ccccc4)c4nc(c(-c5ccccc5)c5ccc2[nH]5)C=C4)C=C3)cc1.[I-],29.4%,6.22,–,–
33%,96%,O=[N+]([O-])c1ccc(-c2c3nc(c(-c4ccccc4)c4ccc([nH]4)c(-c4ccccc4)c4nc(c(-c5ccccc5)c5ccc2[nH]5)C=C4)C=C3)cc1,92.8%,–,–,–
18%,91%,C[n+]1ccc(-c2c3nc(c(-c4ccccc4)c4nc(c(-c5cc[n+](C)cc5)c5ccc([nH]5)c(-c5ccccc5)c5ccc2[nH]5)C=C4)C=C3)cc1.[I-].[I-],19.5%,6.87,–,–
24%,91%,O=S(=O)([O-])c1ccc(-c2c3nc(c(-c4ccc(S(=O)(=O)[O-])cc4)c4ccc([nH]4)c(-c4ccc(S(=O)(=O)[O-])cc4)c4nc(c(-c5ccc(S(=O)(=O)[O-])cc5)c5ccc2[nH]5)C=C4)C=C3)cc1.[Na+].[Na+].[Na+].[Na+],76.1%,–,–,–

# Continued, compound first:
Structure (SMILES),Activity [2],remaining at 0.5 h [3],viability at 1 µM [1],pIC50 [4],Activity [5],viability at 0.01 µM [6]
Clc1ccc(-c2c3nc(c(-c4ccc(Cl)cc4)c4ccc([nH]4)c(-c4ccc(Cl)cc4)c4nc(c(-c5ccc(Cl)cc5)c5ccc2[nH]5)C=C4)C=C3)cc1,–,–,100%,–,–,–
C[n+]1ccc(-c2c3nc(c(-c4cc[n+](C)cc4)c4ccc([nH]4)c(-c4cc[n+](C)cc4)c4nc(c(-c5cc[n+](C)cc5)c5ccc2[nH]5)C=C4)C=C3)cc1.[I-].[I-].[I-].[I-],22%,98%,26.6%,7.23,–,–
Cc1ccc(-c2c3nc(c(-c4ccc(C)cc4)c4ccc([nH]4)c(-c4ccc(C)cc4)c4nc(c(-c5ccc(C)cc5)c5ccc2[nH]5)C=C4)C=C3)cc1,–,–,100%,–,–,–
COc1ccc(-c2c3nc(c(-c4ccc(OC)cc4)c4ccc([nH]4)c(-c4ccc(OC)cc4)c4nc(c(-c5ccc(OC)cc5)c5ccc2[nH]5)C=C4)C=C3)cc1,28%,97%,100%,–,–,–
O=[N+]([O-])c1ccc(-c2c3nc(c(-c4ccccc4)c4ccc([nH]4)c(-c4ccc([N+](=O)[O-])cc4)c4nc(c(-c5ccccc5)c5ccc2[nH]5)C=C4)C=C3)cc1,28%,97%,95.2%,–,–,–
C1=Cc2nc1c(-c1ccc3ccccc3c1)c1ccc([nH]1)c(-c1ccc3ccccc3c1)c1nc(c(-c3ccc4ccccc4c3)c3ccc([nH]3)c2-c2ccc3ccccc3c2)C=C1,25%,–,100%,–,–,–
C[n+]1ccc(Sc2c(F)c(F)c(-c3c4nc(c(-c5c(F)c(F)c(Sc6cc[n+](C)cc6)c(F)c5F)c5ccc([nH]5)c(-c5c(F)c(F)c(Sc6cc[n+](C)cc6)c(F)c5F)c5nc(c(-c6c(F)c(F)c(Sc7cc[n+](C)cc7)c(F)c6F)c6ccc3[nH]6)C=C5)C=C4)c(F)c2F)cc1.[I-].[I-].[I-].[I-],25%,89%,20.3%,6.62,–,–
C1=Cc2nc1c(-c1ccccc1)c1ccc([nH]1)c(-c1ccccc1)c1nc(c(-c3ccccc3)c3ccc([nH]3)c2-c2ccccc2)C=C1,–,–,100%,–,–,–
